Test results: ChEMBL document CHEMBL2029228, “Antimalarial activity of 9a-N substituted 15-membered azalides with improved in vitro and in vivo activity over azithromycin” (J Med Chem, 2012)
pIC50: −log10 of the molar value. Active and inactive are the calls of the source. No cut-off for these calls is given here.

Columns and labels:
[1] = Volume of distribution at steady state in CD1 mouse at 5 mg/kg, iv; assay type: ADME, organism-based; design: dose 5 mg/kg, route intravenous; conditions: in vivo, read-out: Vdss
Procedure, shortened: (§1)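 Male CD-1 mice (N = 3 per route) dosed IV at 5 mg/kg or orally at 25 mg/kg while fasted, mostly in saline (2.5 mg/mL). Tail-vein blood taken up to 24 h, cardiac puncture at 30 h. Samples hemolyzed, protein-precipitated with acetonitrile plus internal standard, analysed by positive ESI LC-MS/MS.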

Plasmodium berghei [2] = assay: Antimalarial activity against Plasmodium berghei KBG173 infected in mouse assessed as increase in mouse survival time at 5 mg/kg, iv BID administered on day 3, 4 and 5 post infection relative to azithromycin; assay type: functional
Procedure, shortened: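 Male mice (24−30 g) inoculated intraperitoneally with 5 × 10⁶ P. berghei KBG-173-infected erythrocytes; parasitemia 1.0–3.7% by day 3. IV dosing twice daily on days 3, 4 and 5 post-infection. Read-out is the survival time of the last animal alive. Mice blood-smear negative on day 31 counted as cured; mice losing ≥20% body weight sacrificed.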

[3] = Clearance at steady state in CD1 mouse at 5 mg/kg, iv; assay type: ADME, organism-based; design: dose 5 mg/kg, route intravenous; conditions: in vivo, read-out: CLss; procedure, shortened: as §1
[4] = Half life in CD1 mouse at 5 mg/kg, iv; assay type: ADME, organism-based; design: dose 5 mg/kg, route intravenous; conditions: CD1, mouse, in vivo; procedure, shortened: as §1
Mus musculus = assay: Unbound clearance in CD1 mouse at 5 mg/kg, iv; assay type: ADME, organism-based; design: dose 5 mg/kg, route intravenous; conditions: in vivo
Procedure, shortened: (§2)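 Fraction unbound measured in mouse plasma by ultrafiltration at 1 μg/mL. Unbound clearance = blood clearance/fu, assuming blood/plasma ratio of 1. Blood clearance comes from male CD-1 mice dosed IV at 5 mg/kg, with tail-vein sampling up to 24 h and LC-MS/MS analysis.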

Plasma = assay: Plasma protein binding in mouse at 1 ug/ml after 30 mins; assay type: ADME, cell-free; conditions: 0.5 h
Procedure, shortened: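 Ultrafiltration on mouse plasma preincubated 15 min at 37 °C, compound spiked to 1 μg/mL final. Aliquots taken at 0 and 15 min, remainder spun through a 10 kDa filter for 30 min at 37 °C, 2850 g. Filtrate deproteinized and analysed by LC-MS/MS.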

Liver microsomes [5] = assay: Intrinsic clearance in human liver microsomes assessed per gram of liver at 1 uM after 60 mins at pH 7.4 by LC-MS/MS analysis; assay type: ADME, Microsome; conditions: pH 7.4, 1 h
Procedure, shortened: (§3)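 Liver microsomes (0.5 mg protein/mL) in 50 mM potassium phosphate pH 7.4 with 1.0 μM compound at 37 °C for 60 min. Reaction started with NADP/glucose-6-phosphate/MgCl₂/G6PDH cofactor mix; solvent 1% final. LC-MS/MS read-out. CLi from first-order elimination constant by nonlinear regression, corrected for incubation volume, assuming 52.5 mg microsomal protein/g liver.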

[6] = Oral bioavailability in CD1 mouse at 25 mg/kg; assay type: ADME, organism-based; conditions: in vivo; procedure, shortened: as §1
[7] = Fraction unbound in CD1 mouse plasma at 5 mg/kg, iv; assay type: ADME, organism-based; design: dose 5 mg/kg, route intravenous; procedure, shortened: as §2
Liver microsomes [8] = assay: Intrinsic clearance in rat liver microsomes assessed per gram of liver at 1 uM after 60 mins at pH 7.4 by LC-MS/MS analysis; assay type: ADME, Microsome; conditions: pH 7.4, 1 h; procedure, shortened: as §3
HepG2 = assay: Cytotoxicity against human HepG2 cells after 24 hrs by MTS assay; assay type: cell-based; conditions: HepG2, 24 h
Procedure, shortened: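 HepG2 cells kept in RPMI 1640 with 10% FBS plus antibiotics at 37 °C, 5% CO₂. 50 000 cells per well exposed to 10 two-fold serial dilutions for 24 h. MTS reagent then added for 2 h more, absorbance read at 490 nm, IC50 derived.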

Liver = assay: Intrinsic clearance in mouse liver microsomes assessed per gram of liver at 1 uM after 60 mins at pH 7.4 by LC-MS/MS analysis; assay type: ADME, Microsome; conditions: pH 7.4, 1 h; procedure, shortened: as §3
Plasmodium falciparum = assay: Antimalarial activity against mefloquine-resistant Plasmodium falciparum TM91C235 assessed as [3H]hypoxanthine incorporation after 48 hrs; assay type: functional, organism-based
Procedure, shortened: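 Tritiated hypoxanthine incorporation assay (Desjardins method, Milhous modification) with 48 h drug exposure. Uses P. falciparum clone TM91C235 (Southeast Asian, mefloquine-resistant). Compounds 2-fold diluted over 11 concentrations. IC50 derived by nonlinear logistic dose-response fitting, averaged where multiple runs were done.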

Plasmodium berghei [9] = assay: Antimalarial activity against Plasmodium berghei KBG173 infected in mouse assessed as cured mouse at 5 mg/kg, iv BID administered on day 3, 4 and 5 post infection measured up to day 31; assay type: functional, organism-based; design: dose 5 mg/kg
Procedure, shortened: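 Male mice (24–30 g) inoculated intraperitoneally with 5 × 10⁶ P. berghei KBG-173-infected erythrocytes; parasitemia about 1.0–3.7% by day 3. Dosing twice daily on days 3–5 postinfection. Blood smears negative on day 31 counted as cured, scored as cured/total mice (5 per dose). Mice losing ≥20% body weight sacrificed.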

[10] = Aqueous solubility of the compound; assay type: physicochemical; conditions: buffer

CC[C@H]1OC(=O)[C@H](C)[C@@H](O[C@H]2C[C@@](C)(OC)[C@@H](O)[C@H](C)O2)[C@H](C)[C@@H](O[C@@H]2O[C@H](C)C[C@H](N(C)C)[C@H]2O)[C@](C)(O)C[C@@H](C)CN(CCCNc2ccnc3cc(Cl)ccc23)[C@H](C)[C@@H](O)[C@]1(C)O
Vd [1]: 2.9 L/kg
Survival (Plasmodium berghei [2]): 9 days
clearance [3]: 4 mL/min/kg
half-life [4]: 17.8 h
CL free (Mus musculus): 9.5 mL/min/kg
PPB (Plasma): 43%
CLint (Liver microsomes [5]): < 0.6 mL/min/g
bioavailability [6]: 20.4%
fraction unbound [7]: 0.42
CLint (Liver microsomes [8]): < 0.6 mL/min/g
pIC50 (HepG2): 4.52
CLint (Liver): < 0.6 mL/min/g
pIC50 (Plasmodium falciparum): 7.66

CC[C@H]1OC(=O)[C@H](C)[C@@H](O[C@H]2C[C@@](C)(OC)[C@@H](O)[C@H](C)O2)[C@H](C)[C@@H](O[C@@H]2O[C@H](C)C[C@H](N(C)C)[C@H]2O)[C@](C)(O)C[C@@H](C)CN(CCCNc2ccnc3ccccc23)[C@H](C)[C@@H](O)[C@]1(C)O [listing 1 of 2 here]
Activity (Plasmodium berghei [9]): inactive

CC[C@H]1OC(=O)[C@H](C)[C@@H](O[C@H]2C[C@@](C)(OC)[C@@H](O)[C@H](C)O2)[C@H](C)[C@@H](O[C@@H]2O[C@H](C)C[C@H](N(C)C)[C@H]2O)[C@](C)(O)C[C@@H](C)CN(CCCNc2ccnc3ccccc23)[C@H](C)[C@@H](O)[C@]1(C)O [listing 2 of 2 here]
Vd [1]: 4.9 L/kg
Survival (Plasmodium berghei [2]): 3 days
clearance [3]: 7.7 mL/min/kg
half-life [4]: 14.4 h
CL free (Mus musculus): 20 mL/min/kg
PPB (Plasma): 43%
CLint (Liver microsomes [5]): < 0.6 mL/min/g
bioavailability [6]: 1.7%
fraction unbound [7]: 0.39
CLint (Liver microsomes [8]): < 0.6 mL/min/g
pIC50 (HepG2): < 4.30
CLint (Liver): < 0.6 mL/min/g
pIC50 (Plasmodium falciparum): 7.60

CC[C@H]1OC(=O)[C@H](C)[C@@H](O[C@H]2C[C@@](C)(OC)[C@@H](O)[C@H](C)O2)[C@H](C)[C@@H](O[C@@H]2O[C@H](C)C[C@H](N(C)C)[C@H]2O)[C@](C)(O)C[C@@H](C)CN(CCCNCc2ccnc3ccccc23)[C@H](C)[C@@H](O)[C@]1(C)O
Activity (Plasmodium berghei [9]): inactive

CC(=O)O.CC[C@H]1OC(=O)[C@H](C)[C@@H](O[C@H]2C[C@@](C)(OC)[C@@H](O)[C@H](C)O2)[C@H](C)[C@@H](O[C@@H]2O[C@H](C)C[C@H](N(C)C)[C@H]2O)[C@](C)(O)C[C@@H](C)CN(CCCNc2ccnc3cc(Cl)ccc23)[C@H](C)[C@@H](O)[C@]1(C)O
solubility [10]: >= 10 mg kg-1

CC(=O)O.CC[C@H]1OC(=O)[C@H](C)[C@@H](O[C@H]2C[C@@](C)(OC)[C@@H](O)[C@H](C)O2)[C@H](C)[C@@H](O[C@@H]2O[C@H](C)C[C@H](N(C)C)[C@H]2O)[C@](C)(O)C[C@@H](C)CN(CCCNc2ccnc3ccccc23)[C@H](C)[C@@H](O)[C@]1(C)O
solubility [10]: >= 10 mg kg-1

CC(=O)O.CC[C@H]1OC(=O)[C@H](C)[C@@H](O[C@H]2C[C@@](C)(OC)[C@@H](O)[C@H](C)O2)[C@H](C)[C@@H](O[C@@H]2O[C@H](C)C[C@H](N(C)C)[C@H]2O)[C@](C)(O)C[C@@H](C)CN(CCCNCc2ccnc3ccccc23)[C@H](C)[C@@H](O)[C@]1(C)O
solubility [10]: >= 10 mg kg-1

CC(=O)O.CC[C@H]1OC(=O)[C@H](C)[C@@H](O[C@H]2C[C@@](C)(OC)[C@@H](O)[C@H](C)O2)[C@H](C)[C@@H](O[C@@H]2O[C@H](C)C[C@H](N(C)C)[C@H]2O)[C@](C)(O)C[C@@H](C)CN(CCC(=O)N[C@H](C)c2cccc3ccccc23)[C@H](C)[C@@H](O)[C@]1(C)O
solubility [10]: >= 10 mg kg-1

CC[C@H]1OC(=O)[C@H](C)[C@@H](O[C@H]2C[C@@](C)(OC)[C@@H](O)[C@H](C)O2)[C@H](C)[C@@H](O[C@@H]2O[C@H](C)C[C@H](N(C)C)[C@H]2O)[C@](C)(O)C[C@@H](C)CN(CCCNC(=O)CCCc2ccccc2)[C@H](C)[C@@H](O)[C@]1(C)O
pIC50 (HepG2): < 4.30
pIC50 (Plasmodium falciparum): 7.07

CC[C@H]1OC(=O)[C@H](C)[C@@H](O[C@H]2C[C@@](C)(OC)[C@@H](O)[C@H](C)O2)[C@H](C)[C@@H](O[C@@H]2O[C@H](C)C[C@H](N(C)C)[C@H]2O)[C@](C)(O)C[C@@H](C)CN(CCCNc2ncnc3[nH]cnc23)[C@H](C)[C@@H](O)[C@]1(C)O
pIC50 (HepG2): < 4.30
pIC50 (Plasmodium falciparum): < 5.19

CC[C@H]1OC(=O)[C@H](C)[C@@H](O[C@H]2C[C@@](C)(OC)[C@@H](O)[C@H](C)O2)[C@H](C)[C@@H](O[C@@H]2O[C@H](C)C[C@H](N(C)C)[C@H]2O)[C@](C)(O)C[C@@H](C)CN(CCC(=O)N[C@H](C)c2cccc3ccccc23)[C@H](C)[C@@H](O)[C@]1(C)O
Activity (Plasmodium berghei [9]): inactive

CC[C@H]1OC(=O)[C@H](C)[C@@H](O)[C@H](C)[C@@H](O)[C@](C)(O)C[C@@H](C)CN(CCCNCc2cnc3ccccc3c2)[C@H](C)[C@@H](O)[C@]1(C)O
pIC50 (HepG2): < 4.30
pIC50 (Plasmodium falciparum): 5.72

CC[C@H]1OC(=O)[C@H](C)[C@@H](O[C@H]2C[C@@](C)(OC)[C@@H](O)[C@H](C)O2)[C@H](C)[C@@H](O[C@@H]2O[C@H](C)C[C@H](N(C)C)[C@H]2O)[C@](C)(O)C[C@@H](C)CN(CCCNC(=O)CCc2ccccc2)[C@H](C)[C@@H](O)[C@]1(C)O [listing 1 of 2 here]
Activity (Plasmodium berghei [9]): inactive

CC(=O)O.CC[C@H]1OC(=O)[C@H](C)[C@@H](O[C@H]2C[C@@](C)(OC)[C@@H](O)[C@H](C)O2)[C@H](C)[C@@H](O[C@@H]2O[C@H](C)C[C@H](N(C)C)[C@H]2O)[C@](C)(O)C[C@@H](C)CN(CCCNC(=O)CCc2ccccc2)[C@H](C)[C@@H](O)[C@]1(C)O
solubility [10]: >= 10 mg kg-1

CC[C@H]1OC(=O)[C@H](C)[C@@H](O[C@H]2C[C@@](C)(OC)[C@@H](O)[C@H](C)O2)[C@H](C)[C@@H](O[C@@H]2O[C@H](C)C[C@H](N(C)C)[C@H]2O)[C@](C)(O)C[C@@H](C)CN(CCCNC(=O)CCc2ccccc2)[C@H](C)[C@@H](O)[C@]1(C)O [listing 2 of 2 here]
Vd [1]: 5 L/kg
Survival (Plasmodium berghei [2]): -12 days
clearance [3]: 23.3 mL/min/kg
half-life [4]: 6.9 h
CL free (Mus musculus): 54 mL/min/kg
PPB (Plasma): 43%
CLint (Liver microsomes [5]): < 0.6 mL/min/g
bioavailability [6]: 12.7%
fraction unbound [7]: 0.43
CLint (Liver microsomes [8]): < 0.6 mL/min/g
pIC50 (HepG2): < 4.30
CLint (Liver): < 0.6 mL/min/g
pIC50 (Plasmodium falciparum): 7.15

CC[C@H]1OC(=O)[C@H](C)[C@@H](O[C@H]2C[C@@](C)(OC)[C@@H](O)[C@H](C)O2)[C@H](C)[C@@H](O[C@@H]2O[C@H](C)C[C@H](N(C)C)[C@H]2O)[C@](C)(O)C[C@@H](C)CN(CCC(=O)NCCc2ccccc2)[C@H](C)[C@@H](O)[C@]1(C)O
pIC50 (HepG2): < 4.30
pIC50 (Plasmodium falciparum): 6.44

CC[C@H]1OC(=O)[C@H](C)[C@@H](O[C@H]2C[C@@](C)(OC)[C@@H](O)[C@H](C)O2)[C@H](C)[C@@H](O[C@@H]2O[C@H](C)C[C@H](N(C)C)[C@H]2O)[C@](C)(O)C[C@@H](C)CN(CCCNC(=O)[C@H](C)c2ccc3cc(OC)ccc3c2)[C@H](C)[C@@H](O)[C@]1(C)O
pIC50 (HepG2): 4.70
pIC50 (Plasmodium falciparum): 7.24

CC[C@H]1OC(=O)[C@H](C)[C@@H](O[C@H]2C[C@@](C)(OC)[C@@H](O)[C@H](C)O2)[C@H](C)[C@@H](O[C@@H]2O[C@H](C)C[C@H](N(C)C)[C@H]2O)[C@](C)(O)C[C@@H](C)CN(CCCNC(=O)Cc2ccc3ccccc3c2)[C@H](C)[C@@H](O)[C@]1(C)O
pIC50 (HepG2): 4.40
pIC50 (Plasmodium falciparum): 7.10
